The values that follow come from ChEMBL document CHEMBL1212840, “Lysine N(epsilon)-trimethylation, a tool for improving the selectivity of antimicrobial peptides” (J Med Chem, 2010).

Series [1] can be described thus: Selectivity index, ratio of HC50 for sheep erythrocyte to MIC50 for Acinetobacter baumannii ATCC 19606 ATCC 19606. It is filed as functional.
Series [2] concerns Leishmania donovani. Put plainly: Antileishmanial activity against Leishmania donovani MHOM/SD/001S-2D promastigotes after 72 hrs by MTT assay. The format is functional, organism-based. The method in brief: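 L. donovani promastigotes (strain MHOM/SD/00/1S-2D) are harvested at late exponential phase and washed in Hank's + 20 mM D-glucose, pH 7.2. They are treated with peptide at 2 × 10^7 parasites/mL for 4 h at 26 °C. A 20 μL aliquot then goes into complete medium for 72 h at 26 °C to let survivors proliferate. LC50 is 50% inhibition of proliferation. Triplicates, repeated at least twice.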
In general terms: Tetrazolium dyes change colour on reduction, which living cells bring about.

Series [3] is described as follows: Selectivity index, ratio of IC50 for sheep erythrocyte to LC50 for Leishmania donovani MHOM/SD/001S-2D promastigotes. The method in brief: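 SI = HC50/LC50. For HC50, washed sheep erythrocytes at 2 × 10^7 cells/mL in Hank's are exposed to peptide for 4 h at 37 °C. Hemoglobin in the supernatant is read at 550 nm; 0.1% Triton X-100 gives full lysis, and HC50 is 50% release.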

The test system of series [4] is Leishmania pifanoi. Put plainly: Antileishmanial activity against Leishmania pifonoi MHOM/VE/60/LTrod amastigotes after 4 hrs by MTT assay.
A short description of series [5]: Selectivity index, ratio of IC50 for sheep erythrocyte to LC50 for Leishmania pifanoi MHOM/VE/60/LTrod amastigotes. The method in brief:
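SI = HC50/LC50. HC50 comes from sheep erythrocytes (2 × 10^7 cells/mL in Hank's, 4 h, 37 °C, hemoglobin at 550 nm, 0.1% Triton X-100 as full lysis). For LC50, L. pifanoi axenic amastigotes at 2 × 10^7/mL in Hank's + 20 mM glucose get peptide for 4 h at 32 °C. An aliquot is then regrown in complete medium for 96 h at 32 °C.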

The test system of the next series is Acinetobacter baumannii. Put plainly: Antimicrobial activity against Acinetobacter baumannii ATCC 19606 ATCC 19606 by turbidimetry. It is filed as functional.
Series [6] concerns Leishmania donovani. The series can be described thus: Antileishmanial activity against Leishmania donovani MHOM/SD/001S-2D promastigotes after 4 hrs by MTT assay.
Series [7] deals with Leishmania pifanoi. Put plainly: Antileishmanial activity against Leishmania pifonoi MHOM/VE/60/LTrod promastigotes after 72 hrs by MTT assay. It is filed as functional, organism-based.
The nature of series [8]: Selectivity index, ratio of HC50 for sheep erythrocyte to MIC50 for Staphylococcus aureus CECT 240. The format is functional.
Series [9] is described as follows: Toxicity in sheep erythrocyte assessed as hemolysis. It is filed as cell-based, Ovis aries. The following applies: sheep erythrocytes. The method in brief: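 Washed sheep erythrocytes at 2 107 cells/mL in Hank's medium were exposed to peptide for 4 h at 37 °C, then spun (5 min, 4 °C). Hemoglobin in the supernatant was read at 550 nm. HC50 is the peptide concentration releasing 50% of the hemoglobin freed by 0.1% Triton X-100.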

For another series, the system named is Staphylococcus aureus. The series can be described thus: Antimicrobial activity against Staphylococcus aureus CECT 240 by turbidimetry. It is filed as functional.

Square brackets hold non-standard residues; d marks the D form. Peptide text beside a SMILES is read from it. Lys(Me3) = C[N+](C)(C)CCCC[C@H](N)C(=O)O

Take `CC[C@H](C)[C@H](NC(=O)[C@H](CCCCN)NC(=O)[C@H](CCCCN)NC(=O)[C@H](Cc1ccccc1)NC(=O)[C@H](CC(C)C)NC(=O)[C@H](CCCC[N+](C)(C)C)NC(=O)[C@H](Cc1c[nH]c2ccccc12)NC(=O)[C@@H](N)CCCC[N+](C)(C)C)C(=O)NCC(=O)N[C@@H](C)C(=O)N[C@H](C(=O)N[C@@H](CC(C)C)C(=O)N[C@@H](CCCCN)C(=O)N[C@H](C(=O)N[C@@H](CC(C)C)C(N)=O)C(C)C)C(C)C.[Cl-].[Cl-]` (H-[Lys(Me3)]W[Lys(Me3)]LFKKIGAVLKVL-NH2): the “Selectivity Index” value turned out to be 30 in [1], 6.7 in series [3], 4.2 in series [5] and 13.1 in series [8]. Further, the LC50 (in general, the concentration that kills 50% of the test population) with Leishmania donovani [2] is 15.5 µM; with Leishmania pifanoi [7], 24.8 µM. Also, the IC50 (in general, the midpoint of a concentration-inhibition curve) in the series on Leishmania pifanoi [4] worked out at 16.2 µM; in the series with Leishmania donovani [6], 12.8 µM. Also, the MIC50 (as a rule, an inhibitory concentration at the 50% level, which refers to growth in some studies and to a panel of isolates in others) against Acinetobacter baumannii was determined as 3.5 µM; against Staphylococcus aureus it was 8 µM. For the same compound, the HC50 (commonly the concentration giving 50% haemolysis) in series [9] worked out at 105 µM.
With H-KWKLFKKIGAVLKVL-NH2, the “Selectivity Index” value in [1] is reported as 36.5; in series [3], 26.8; in series [5], 8.9; in series [8], 13.8. Further, the figures for the LC50 in the series on Leishmania donovani [2] and in the series on Leishmania pifanoi [7] were 1.5 µM and 4.5 µM, respectively. The IC50 in the series on Leishmania pifanoi [4] was determined as 4.3 µM; in the series with Leishmania donovani [6], 1.8 µM. Also, the MIC50 was 1.1 µM in the series with Acinetobacter baumannii and 2.9 µM against Staphylococcus aureus. In series [9], the HC50 was determined as 40.2 µM.
